Compound activity from PubChem.
RGS4 pot – potentiators or activators of RGS4 | B-score at 10 µM | 310,000 compounds, 0.92% hits | HEK293 M3R/inducible RGS4, carbachol calcium flux Fluo4; active compounds read low | AID 463111;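 active = B-score of the integrated calcium signal more than 4 SD below the library mean, with starting fluorescence not abnormally high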;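 also: negative B-score means reduced calcium response which marks RGS4 activation or potentiation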
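test system = HEK293 cells with stable M3R and inducible RGS4 | schedule = recording 10 s baseline at 1 Hz, 100 s post-agonist | technique = Fluo4-AM (2 µM) calcium-flux fluorescence, kinetic read | measure = Agonist-evoked peak-minus-minimum fluorescence over baseline, integrated ratio, B score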
MrgX1 agonist – human MrgX1 receptor agonism, primary screen | B-score at 10 µM | Q96LB2 | MrgX1-HEK293 cells, Fluo-4 calcium fluorescence, agonist mode; active compounds read high | 310,000 compounds, 0.44% hits;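 active = calcium response B-score plate-corrected fluorescence ratio at least 3 library SD, with starting fluorescence B-score inside 5 SD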
Target sequence (Q96LB2 whole entry, looked up): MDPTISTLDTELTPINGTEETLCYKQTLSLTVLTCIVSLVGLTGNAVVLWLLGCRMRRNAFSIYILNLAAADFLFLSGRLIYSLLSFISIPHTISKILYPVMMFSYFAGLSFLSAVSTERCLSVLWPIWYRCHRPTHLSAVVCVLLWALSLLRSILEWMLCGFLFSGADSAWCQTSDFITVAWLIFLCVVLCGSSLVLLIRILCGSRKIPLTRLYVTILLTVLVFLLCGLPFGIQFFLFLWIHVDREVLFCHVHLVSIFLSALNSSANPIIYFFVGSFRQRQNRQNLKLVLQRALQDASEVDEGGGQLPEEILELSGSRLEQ
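Test system: HEK293 cells stably expressing human MrgX1 receptor; amount: 15,000 cells per well; doses: compound delivered in addition one of three; times: overnight plating before 1 h dye loading; detection: Fluo-4 NW calcium-flux fluorescence, kinetic read; read-out basis: B-scored fluorescence response ratio; controls: positive and negative controls per plate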
MrgX1 antag – blocks BAM8-22 activation of human MrgX1 receptor; B-score at 10 µM; MRGX1-HEK293 calcium flux, Fluo-4, BAM8-22 antagonism; active compounds read low; 310,000 compounds, 1.3% hits;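 active = calcium-response B-score plate-corrected more than 3 library SD below zero, starting fluorescence within 5 deviations, no agonist response on first addition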;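 also: peak minus trough fluorescence over baseline after final BAM8-22 challenge near maximal dose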
RGS4 block – human RGS4 inhibition | HEK293 M3R/RGS4 inducible, Fluo-4 calcium flux; active compounds read high; triggered by carbachol at its EC20 | B-score at 10 µM | 310,000 compounds, 0.45% hits | AID 463165 | P49798;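 active = B-score, a plate-corrected calcium signal, over three deviations above library mean, with baseline fluorescence within five deviations of library mean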;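 also: RGS4 expression induced by doxycycline in cells with stable M3 receptor; B-score is computed from the integrated fluorescence ratio over baseline after carbachol; higher B-score means a larger calcium signal and so more RGS4 inhibition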
Target sequence (P49798 whole entry, looked up): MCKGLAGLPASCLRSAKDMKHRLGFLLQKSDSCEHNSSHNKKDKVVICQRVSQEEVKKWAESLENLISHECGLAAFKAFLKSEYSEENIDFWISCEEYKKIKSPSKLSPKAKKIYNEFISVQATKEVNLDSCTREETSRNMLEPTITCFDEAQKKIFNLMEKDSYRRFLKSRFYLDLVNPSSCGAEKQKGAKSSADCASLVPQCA
MrgX1 PAM – human MrgX1 positive allosteric modulation, primary screen; Q96LB2; MrgX1-HEK293, Fluo-4 calcium flux, FDSS; active compounds read high; B-score at 10 µM; 310,000 compounds, 0.63% hits; AID 588675;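 active = plate-corrected calcium response at least 3 library SD above typical, normal starting fluorescence, not activating the receptor alone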;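 also: compound read alongside a low EC10 to EC30 dose of BAM8-22 agonist; peak minus trough fluorescence over baseline measured at the second addition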
Of the large screens only hits and unclear results are named; the others gave an inactive call. This is a sample that favours compounds with a hit; in the whole collection about 3.5% have one here.

COc1ccccc1C(=O)NC(CCSC)C(=O)OC(C)C(N)=O (configuration not stated)	MrgX1 PAM 12.1
CN(C)c1ncnc2sc(-c3ccccc3)cc12	MrgX1 antag -7.1
COc1cccc(/C=N/n2c(-c3n[nH]c4c3CCC4)n[nH]c2=S)c1OC	RGS4 pot -7.3
COc1ccc(C(=O)C2CCCN(S(=O)(=O)C(C)C)C2)c(C)c1 (configuration not stated)	RGS4 pot -7.56
O=S(=O)(c1cc(Cl)ccc1Cl)N1CC2CCCN2c2ccc(C(F)(F)F)cc21 (configuration not stated)	RGS4 pot -7.1
Cc1cccc(N2CCN(C(=O)c3ccc(CS(=O)Cc4cccc(Cl)c4)o3)CC2)c1C (configuration not stated)	RGS4 pot -10
COc1ccc(C(=O)/C=C/c2cccc(OCc3ccccc3)c2)cc1CSCC(=O)O	MrgX1 agonist 30
CCCCCCCN1N=C(C)C(C(=O)c2ccccc2)C1=O (configuration not stated)	none
CN1C2CCC1CC(OC(=O)C(CO)c1ccccc1)C2 (configuration not stated)	none (no result: RGS4 pot, RGS4 block)
CCOc1ccc(NC(=O)CSc2nnc(-c3ccncc3)n2CC2CCCO2)cc1 (configuration not stated)	MrgX1 antag -6.7
CCCC(NS(=O)(=O)c1ccc(-c2ccc(=O)[nH]n2)s1)c1cccs1 (configuration not stated)	none
COc1ccc(-c2nnc(SCc3cc(C)cc(C)c3)o2)cc1	RGS4 pot -7.2
Cc1oc(C)c2c(=O)ccc3c(c12)OC(N)=C(C#N)C3c1ccccc1 (configuration not stated)	MrgX1 agonist 49
CN1CCN(C(=O)CCN2C(=O)/C(=C/c3cccc(Br)c3)SC2=S)CC1	none
CC(C)N1CCc2c(sc(NC(=O)c3cc(-c4cccs4)nc4ccccc34)c2C(N)=O)C1	RGS4 pot -11
CCOC(=O)c1cnc(SCC(=O)NNC(=O)c2ccco2)nc1N	none
Cn1cccc1/C=N/n1c(-c2ccc(Cl)cc2)n[nH]c1=S	none
COc1cc(S(=O)(=O)Nc2ccc(C)cc2)ccc1N=Cc1c(C)c(C#N)c(=O)n(C)c1O	RGS4 pot -8.58
COC(=O)C1=NN(C(=O)c2ccc(C)cc2)C(O)(c2ccc(Cl)cc2)C1 (configuration not stated)	MrgX1 agonist 67
CCCCCc1cc(=O)oc2c(C(CCN3CCCCC3)c3ccc(OC)cc3)c(OC)cc(OC)c12 (configuration not stated)	none
CCc1ccc(C2=NN(C(=O)CCC(=O)O)C(c3cccs3)C2)cc1 (configuration not stated)	none
COC(=O)c1cc(=O)n(Cc2ccc(F)cc2)c(=Nc2ccccc2)s1	none
COc1ccc2c(c1)c1nc3ccccc3nc1n2Cc1ccc(OC(C)C)c(OC)c1	MrgX1 antag -6.7
COc1ccc(C(=O)C2CCCN(S(=O)(=O)N(C)C)C2)c(C)c1 (configuration not stated)	none
N#Cc1ccsc1NC(=O)CCc1ccccc1	none
COc1cc(/C=C2/SC(=S)NC2=O)ccc1OS(=O)(=O)c1ccc(C)cc1	MrgX1 antag -4.72
Oc1ccc(Cl)cc1C1=NNC(c2cccs2)C1 (configuration not stated)	MrgX1 antag -5.6
O=C(/C=C/c1cccc(Br)c1)NCC1CCCCC1	MrgX1 antag -6.98
Cc1c(C(=O)NCCC2=CCCCC2)sc2ncnc(N3CCCCC3C)c12 (configuration not stated)	none
O=c1cc(C(F)(F)F)nc(SCc2cccc3ccccc23)[nH]1	MrgX1 antag -5.1
COc1ccc(C2C(C#N)=C(C)NC3=C2C(=O)c2ccccc23)cc1 (configuration not stated)	RGS4 pot -7.4
CN1CCc2c(sc(NC(=O)c3ccc4ccccc4c3)c2C(N)=O)C1	MrgX1 agonist 38
COc1ccc(NC(=O)CSc2nc3n[nH]c(C)c3c(=N)n2-c2ccc(Cl)c(C)c2)cc1OC	none
CCc1ccc(S(=O)(=O)N2CCCC(N3CCN(c4ccc(OC)cc4)CC3)C2)cc1 (configuration not stated)	none
COc1ccc(/C=N/NC(=O)NC23CC4CC(CC(C4)C2)C3)c(OC)c1	MrgX1 PAM 6.95
CN1CC=C2C(C#N)=C(N)C(C#N)(C#N)C(c3cccc(Cl)c3Cl)C2C1 (configuration not stated)	MrgX1 antag -5.5
COc1ccc(CNS(=O)(=O)c2cc(-c3cc(C)no3)ccc2C)cc1OC	none
Cc1ccc(C2C3CN(C(C)C)CC=C3C(C#N)=C(N)C2(C#N)C#N)cc1 (configuration not stated)	RGS4 pot -7.1
Cn1ccnc1C1CCCCN1C(=O)c1cc(COc2ccc(F)cc2Cl)on1 (configuration not stated)	RGS4 pot -7.44
c1cc(CNc2ccc3c(c2)OCO3)ccn1	none
O=C(c1ccccc1)N1CCN(C(=O)c2nn3c(C(F)(F)F)cc(-c4ccco4)nc3c2Br)CC1	none
CCOC(=O)c1sc2nc(CSc3ccccc3)nc(N3CCC(C(N)=O)CC3)c2c1C	none
CCN(CC(=O)NCc1ccc(F)cc1)C(=O)CN1CCN(c2ccc(OC)cc2)CC1	none
COc1cc(N/C=C(\C(C)=O)c2ccccc2)cc(OC)c1	MrgX1 agonist 30 (no result: RGS4 pot, RGS4 block)
Cc1cc(OCC(=O)NCc2ccncc2)c2c(C)cc(=O)oc2c1	none
NCCCC(=O)N1c2ccccc2Sc2ccccc21	RGS4 pot -7.03
COc1ccccc1C(=O)N=C1SC2CS(=O)(=O)CC2N1c1ccccc1 (configuration not stated)	none
O=C(CSc1ccc(-c2ccc(F)cc2)nn1)N1CCCc2ccccc21	RGS4 pot -7.4
O=[N+]([O-])c1cc(Br)c2nsnc2c1N1CCOCC1	MrgX1 agonist 59
COc1ccc(Cl)cc1-n1c(C)cc(C=O)c1C	MrgX1 PAM 7.8
Cn1c(COc2ccccc2)nnc1SCC(=O)NC1CCCC1	none
COc1cc(N2CCCC2)c(OC)cc1/C=C1/NC(=S)NC1=O	MrgX1 antag -5.4
CN(C)S(=O)(=O)c1cccc(NC(=O)c2ccc3nccnc3c2)c1	none
CCC[n+]1c(C)sc2c(OC)ccc(OC)c21	MrgX1 antag -5.5
O=C(CN1C(=O)S/C(=C/c2ccc(N3CCOCC3)cc2)C1=O)N1CCOCC1	RGS4 pot -7.2
CC(=O)Oc1ccc(/C=C2/SC(=S)N(Cc3ccccc3)C2=O)cc1	none
O=[N+]([O-])/C=C/c1cc2ccccc2[nH]1	MrgX1 agonist 41
O=C(C1=C(O)C(=O)N(c2ncccn2)C1c1cccc(Cl)c1)c1ccco1 (configuration not stated)	none
CN(C)CCNC(=O)CNC(=S)N(CCCN1CCOCC1)Cc1cccs1	none
COc1cc(/C=C/C(=O)NC(=O)c2ccccc2O)ccc1O	MrgX1 PAM 12
